Measurements as given in ChEMBL document CHEMBL4184168, “Anticancer activities of emetine prodrugs that are proteolytically activated by the prostate specific antigen (PSA) and evaluation of in vivo toxicity of emetine derivatives” (Bioorg Med Chem, 2017).
Calls of active or inactive are those of the source. No cut-off for these calls is given here. *1 amine or outer side, *2 acyl side, *3 side chain or, on linkers, in order; H or OH if unused. Where a SMILES comes first, the peptide text is derived from it. [ ]: non-standard residue; d: D form. The star is where a group is joined. Emetine(N2') = CC[C@H]1CN2CCc3cc(OC)c(OC)cc3[C@@H]2C[C@@H]1C[C@@H]1c2cc(OC)c(OC)cc2CCN1*; PABC = O=C(OCc1ccc(N[*:1])cc1)[*:2]

Columns and labels:
[1] = Toxicity in iv dosed Balb/C mouse; assay type: organism-based; settings: in vivo
Method in brief: (§1)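 Male Balb/c mice, eight weeks old, about 25 g. Single IV bolus of 200 μL, doses ranging from 8 to 100 mg/kg, in 1% DMSO/saline or 10% cremophor/saline; vehicle-only controls. Each dose tested in triplicate. Mice watched for convulsions, death and behaviour after injection to set the maximum tolerated dose.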

Mus musculus [2] = assay: Toxicity in Balb/C mouse assessed as mortality at >100 mg/kg, iv; assay type: organism-based; settings: in vivo; method in brief: as §1
Mus musculus [3] = assay: Toxicity in Balb/C mouse assessed as change in behavior at >100 mg/kg, iv; assay type: organism-based; settings: in vivo; method in brief: as §1
Mus musculus [4] = assay: Toxicity in Balb/C mouse at >100 mg/kg, iv; assay type: organism-based; settings: in vivo; method in brief: as §1
Mus musculus [5] = assay: Toxicity in Balb/C mouse assessed as death at 33 mg/kg, iv measured at 1 min post dose; assay type: organism-based; settings: in vivo; method in brief: as §1
Mus musculus [6] = assay: Toxicity in Balb/C mouse assessed as convulsion at 33 mg/kg, iv measured at 1 min post dose; assay type: organism-based; settings: in vivo; method in brief: as §1
PC-3 [7] = assay: Antiproliferative activity against human PC3 cells at 10000 nM after 3 days by MTT assay; assay type: functional, cell-based
Method in brief: (§2)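 LNCaP seeded at 5 × 10^3 cells/well; PC3, CWR22Rv1 and MDA-MB-231 at 2.5 × 10^3. The first three were grown in RPMI and MDA-MB-231 in DMEM, each with 10% FBS. After 24 h attachment, cells got final 10, 50, 100, 1000 or 10,000 nM (0.1% DMSO) in eight replicates. Viable cells by MTT on day 0, 3 and 5, A570 corrected at 650 nm. Experiments run at least twice.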

LNCaP [8] = assay: Antiproliferative activity against human LNCAP cells expressing PSA at 10000 nM after 3 days by MTT assay; assay type: functional, cell-based; method in brief: as §2
[9] = Stability in conditioned media assessed as parent compound remaining at […] after 72 hrs by HPLC-MS analysis; assay type: physicochemical; settings: read-out: Stability
Mus musculus [10] = assay: Toxicity in Balb/C mouse at >50 mg/kg, iv; assay type: organism-based; settings: in vivo; method in brief: as §1
PC-3 [11] = assay: Antiproliferative activity against human PC3 cells after 3 days by MTT assay; assay type: functional, cell-based; settings: PC-3, 72 h; method in brief: as §2
LNCaP [12] = assay: Antiproliferative activity against human LNCAP cells expressing PSA after 3 days by MTT assay; assay type: functional, cell-based; settings: 72 h; method in brief: as §2
[13] = Stability in PBS buffer assessed as parent compound remaining at […] after 72 hrs by HPLC-MS analysis; assay type: physicochemical; settings: read-out: Stability
[14] = Stability assessed as parent compound remaining at […] in presence of 10% FBS after 72 hrs by HPLC-MS analysis; assay type: physicochemical; settings: cattle, read-out: Stability
[15] = molecular target: T1, Prostate-specific antigen (PSA) (Homo sapiens, UniProt P07288); assay: Stability in PBS buffer assessed as human PSA mediated compound metabolism by measuring parent compound remaining at […] after 72 hrs by HPLC-MS analysis; assay type: ADME; settings: read-out: Stability
T1 sequence (P07288 whole entry): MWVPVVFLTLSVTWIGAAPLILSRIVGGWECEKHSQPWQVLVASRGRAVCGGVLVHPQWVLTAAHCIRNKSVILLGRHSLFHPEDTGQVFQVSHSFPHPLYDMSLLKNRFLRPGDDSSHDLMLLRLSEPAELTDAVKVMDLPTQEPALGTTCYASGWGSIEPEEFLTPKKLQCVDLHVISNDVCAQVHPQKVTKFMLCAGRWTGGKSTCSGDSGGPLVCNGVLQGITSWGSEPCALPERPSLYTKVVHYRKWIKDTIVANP

Mus musculus [16] = assay: Toxicity in Balb/C mouse assessed as convulsion at >25 mg/kg, iv up to 1 min; assay type: organism-based; settings: in vivo; method in brief: as §1
Mus musculus [17] = assay: Toxicity in Balb/C mouse assessed as death at >25 mg/kg, iv up to 1 min; assay type: organism-based; settings: in vivo; method in brief: as §1

Which MTD [1] does the source give for `CC[C@H]1CN2CCc3cc(OC)c(OC)cc3[C@@H]2C[C@@H]1C[C@@H]1c2cc(OC)c(OC)cc2CCN1C(=O)CCC(=O)O` here?
Its MTD is > 100 mg/kg.

What about the Activity (Mus musculus [2]) of the same compound?
Its Activity is “Non-Toxic”.

What about the Activity (Mus musculus [3]) of the same compound?
The Activity was “Non-Toxic”.

What does the source list for `CC[C@H]1CN2CCc3cc(OC)c(OC)cc3[C@@H]2C[C@@H]1C[C@@H]1c2cc(OC)c(OC)cc2CCN1C(=S)Nc1ccccc1`?
MTD [1]: > 100 mg/kg; Activity (Mus musculus [2]): Non-Toxic; Activity (Mus musculus [3]): Non-Toxic; Activity (Mus musculus [4]): Non-Toxic

Which Activity (Mus musculus [5]) does the source give for `CC[C@H]1CN2CCc3cc(OC)c(OC)cc3[C@@H]2C[C@@H]1C[C@@H]1c2cc(OC)c(OC)cc2CCN1C(=O)OCc1ccc(NC(=O)[C@@H]2CCCN2C(=O)[C@H](C)NC(=O)[C@@H]2CCCN2C(=O)[C@H](C)NC(C)=O)cc1` (Ac-APAP[PABC]-{Emetine(N2')}) here?
Its Activity is “Toxic”.

What about the Activity (Mus musculus [6]) of the same compound?
The Activity was “Toxic”.

With `CC[C@@H]1C[C@@H](C[C@@H]2c3cc(OC)c(OC)cc3CCN2C(=O)OCc2ccc(NC(=O)[C@H](CC(C)C)NC(=O)[C@H](CO)NC(C)=O)cc2)[C@H]2c3cc(OC)c(OC)cc3CCN2C1` as the compound, how does the Activity (PC-3 [7]) read?
Its Activity is “Active”.

What about the Activity (LNCaP [8]) of the same compound?
Its Activity is “Active”.

With `CC[C@H]1CN2CCc3cc(OC)c(OC)cc3[C@@H]2C[C@@H]1C[C@@H]1c2cc(OC)c(OC)cc2CCN1C(=O)OCc1ccc([N+](=O)[O-])cc1` as the compound, how does the MTD [1] read?
Its MTD is > 64 mg/kg.

What about the Activity (Mus musculus [2]) of the same compound?
Its Activity is “Non-Toxic”.

And the Activity (Mus musculus [3])?
The Activity was “Non-Toxic”.

What about the Activity (Mus musculus [4]) of the same compound?
Its Activity is “Non-Toxic”.

With `CC[C@H]1CN2CCc3cc(OC)c(OC)cc3[C@@H]2C[C@@H]1C[C@@H]1c2cc(OC)c(OC)cc2CCN1C(=S)[S-].[Na+]` as the compound, how does the MTD [1] read?
The MTD was > 100 mg/kg.

And the Activity (Mus musculus [2])?
Its Activity is “Non-Toxic”.

And the Activity (Mus musculus [3])?
The Activity was “Non-Toxic”.

Which remaining at 72 h [9] does the source give for `CC[C@H]1CN2CCc3cc(OC)c(OC)cc3[C@@H]2C[C@@H]1C[C@@H]1c2cc(OC)c(OC)cc2CCN1C(=O)OCc1ccc(NC(=O)[C@H](CC(C)C)NC(=O)[C@@H](N)CO)cc1` here?
The remaining at 72 h was 100%.

And the Activity (Mus musculus [10])?
Its Activity is “Toxic”.

And the IC50 (PC-3 [11])?
The IC50 was 100 nM.

What about the MTD [1] of the same compound?
Its MTD is 50 mg/kg.

What about the IC50 (LNCaP [12]) of the same compound?
The IC50 was 100 nM.

What about the remaining at 72 h [13] of the same compound?
The remaining at 72 h was 100%.

What about the remaining at 72 h [14] of the same compound?
Its remaining at 72 h is 100%.

What about the remaining at 72 h [15] of the same compound?
The remaining at 72 h was 100%.

With `CC[C@H]1CN2CCc3cc(OC)c(OC)cc3[C@@H]2C[C@@H]1C[C@@H]1c2cc(OC)c(OC)cc2CCN1C(=O)OCc1ccc(NC(=O)[C@@H]2CCCN2C(=O)[C@H](C)NC(=O)[C@@H]2CCCN2C(=O)CNC(=O)[C@H](C)NC(=O)[C@@H]2CCCN2C(=O)CNC(=O)[C@H](CO)NC(=O)[C@H](C)NC(C)=O)cc1` (Ac-ASGPAGPAP[PABC]-{Emetine(N2')}) as the compound, how does the Activity (Mus musculus [16]) read?
Its Activity is “Toxic”.

And the Activity (Mus musculus [17])?
The Activity was “Toxic”.

And the MTD [1]?
Its MTD is 25 mg/kg.
